Sampled rows, rich in hits. Any-hit rate of the full collection: about 1.7%.
Vif imaging: HIV Vif self-association inhibitors, primary screen, imaging, HEK293T, single point; 0.35% of 340,000 active; HEK293T cells, Vif self-association by quenched fluorescence, 24 h; inhibition, % at 7.49 µM; AID 602346, 2012; in the data active means inhibition above about 50%, passing the limit was not always enough; inconclusive means no clear call, values can overlap the other calls; inactive means below about 31%
C2C12 statin: suppressors of statin myotoxicity in C2C12 myotubes, primary screen, cell-based, single point, plate reader | rescue of ATP level, % at 7.49 µM | 0.78% of 330,000 active | C2C12 myotubes + simvastatin, ATP luminescence, 48 h; scaled: DMSO 0, geranylgeraniol control 100;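 active means mean ATP rescue above about 67%, or every replicate alone reaching that limit, limit read from the data, passing the limit was not always enough; inconclusive means no clear call, values can overlap the other calls; inactive means mean under the limit and some replicate under it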;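 further: myotubes were challenged with 10 µM simvastatin during compound exposure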
SR-BI DiI inh: inhibitors of SR-BI mediated HDL lipid uptake, primary screen, ldlA[mSR-BI] cells, fluorescence, single point; Scavenger receptor class B member 1 (Mus musculus), Q61009; ldlA[mSR-BI] CHO cells, DiI-HDL uptake fluorescence, 3 h; inhibition, % at 12.5 µM; 0.96% of 320,000 active; AID 488896, 2010;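 active means mean replicate inhibition of at least 70% and a set share of replicates each scoring 70 or more; inconclusive means meets just one of the two criteria; inactive means fails both criteria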
Target sequence (Q61009 whole entry, looked up): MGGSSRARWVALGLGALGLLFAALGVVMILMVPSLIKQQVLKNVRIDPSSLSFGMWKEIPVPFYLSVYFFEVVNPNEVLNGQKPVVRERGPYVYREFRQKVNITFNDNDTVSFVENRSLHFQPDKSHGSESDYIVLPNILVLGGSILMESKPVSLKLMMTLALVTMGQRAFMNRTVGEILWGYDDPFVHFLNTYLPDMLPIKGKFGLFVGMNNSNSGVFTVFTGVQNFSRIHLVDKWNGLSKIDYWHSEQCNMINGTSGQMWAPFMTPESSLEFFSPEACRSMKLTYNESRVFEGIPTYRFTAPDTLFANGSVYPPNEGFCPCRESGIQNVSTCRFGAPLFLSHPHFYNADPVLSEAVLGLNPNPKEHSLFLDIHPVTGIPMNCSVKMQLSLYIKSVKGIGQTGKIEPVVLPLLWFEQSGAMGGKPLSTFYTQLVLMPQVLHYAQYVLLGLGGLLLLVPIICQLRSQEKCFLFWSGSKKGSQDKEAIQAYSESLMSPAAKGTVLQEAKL
SR-BI DiI-HDL act: activators of SR-BI mediated DiI-HDL uptake, primary screen, ldlA[mSR-BI] CHO cells, DiI fluorescence; 3 h; 100 = double the neutral-control signal; activation, % at 12.5 µM; 0.096% of 320,000 active; AID 504775, 2011;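 active means mean replicate activation of at least 60% and every replicate at or above 60%; inconclusive means mean or all-replicate condition met, but not both; inactive means mean below 60% and not all replicates reaching 60%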
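Test system: SR-BI-overexpressing, LDLR-lacking CHO cells. Measured by: DiI fluorescence, bottom read. Medium: Ham's F12 with 0.5% BSA, HEPES 25 mM, pH 7.4. Timing: 3 h uptake period with compound, 37 °C.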
Of the large screens only hits and unclear results are named; the others gave an inactive call; ! = not confirmed by another sample.

O=C1CN(C(=O)COC(=O)CCSc2ccccc2Cl)c2ccccc2N1	C2C12 statin 106.1
O=C1C[C@@H]2c3c(cccc3CN1Cc1ccccc1F)C[C@@H](O)[C@H]2O	C2C12 statin 126
CC(=O)Nc1ccc(NC(=O)c2cccc(C(=O)OC(C)C)n2)cc1	none (no result: Vif imaging, C2C12 statin)
Clc1ccc(C2Nc3cccc4cccc(c34)N2)cc1Cl	Vif imaging 57.9
COc1cc(NC(=O)c2cccc([N+](=O)[O-])c2)ccc1NC(=O)c1ccco1	SR-BI DiI inh 89 (no result: C2C12 statin)
Cc1ccnc(SCC(=O)Nc2cc(C)on2)n1	none (no result: C2C12 statin)
CCCC(=O)Nc1ccc2c(c1)nc(CN1CCN(C(C)=O)CC1)n2C	C2C12 statin 119.2
COc1ccccc1CNC(=O)CSC1=NCCS1	Vif imaging 58.3
CC(C)(C)c1cc(C(=O)N/N=C/c2ccco2)n[nH]1	Vif imaging 62.1 (no result: C2C12 statin)
O=C(Nc1cccc(-c2csc(Nc3ccc(Cl)cc3)n2)c1)c1cc([N+](=O)[O-])cc(C(F)(F)F)c1	SR-BI DiI inh 127
Cc1cc2cc3c(cc2nc1SCC(=O)OC(C)C)OCCO3	none
COc1ccc(-c2sc3ccccc3c2/C=C/c2ccc(OC)c(OC)c2)cc1	SR-BI DiI inh 82
CC1CCCN(S(=O)(=O)c2ccc(C(=O)Nc3nnc(C4CC4)o3)cc2)C1 (configuration not stated)	none
C[C@@H]1CN([C@@H](C)CO)C(=O)Cc2cc(NC(=O)C3CCCCC3)ccc2O[C@@H]1CN(C)C(=O)Nc1ccc(F)cc1	none (no result: Vif imaging, SR-BI DiI inh, SR-BI DiI-HDL act)
CCNC(=O)C[C@H]1CC[C@@H]2[C@H](COc3ccc(NC(=O)c4ccc(F)cc4)cc3C(=O)N2C)O1	none (no result: Vif imaging, SR-BI DiI inh, SR-BI DiI-HDL act)
NS(=O)(=O)c1ccc(Nc2nc(-c3cccc([N+](=O)[O-])c3)cs2)cc1	none
O=C(CC1CC1)Nc1ccc2c(c1)[C@@H]1C[C@H](CC(=O)N3CCc4ccccc4C3)O[C@H](CO)[C@@H]1O2	none (no result: Vif imaging, SR-BI DiI inh, SR-BI DiI-HDL act)
O=C(C[C@@H]1CC[C@H]2[C@@H](COC[C@H](O)CN2Cc2cccc(F)c2)O1)NCCc1ccncc1	none (no result: Vif imaging, SR-BI DiI inh, SR-BI DiI-HDL act)
CC(/C=C\c1cccnc1)=C/C(=O)O	C2C12 statin 116!
CCCn1c(-c2cccnc2Cl)nc2cc(Cl)c(Cl)cc21	C2C12 statin 72
C[C@H]1CN([C@@H](C)CO)S(=O)(=O)c2ccc(C#CC3CCCC3)cc2O[C@H]1CN(C)C(=O)Cc1ccccc1	none (no result: Vif imaging, SR-BI DiI inh, SR-BI DiI-HDL act)
Cc1noc(C)c1S(=O)(=O)Nc1ccc2c(c1)C(=O)N([C@H](C)CO)C[C@@H](C)[C@H](CN(C)Cc1ccc(C(F)(F)F)cc1)O2	none (no result: Vif imaging, SR-BI DiI inh, SR-BI DiI-HDL act)
COc1ccc(NC(=O)c2ccc(Cl)nc2)cc1S(=O)(=O)N1CCCCC1	SR-BI DiI inh 75 (no result: C2C12 statin)
O=C(Nc1cc(F)ccc1F)N1C[C@@H]2[C@H](c3ccccc31)[C@H](CO)N2C(=O)c1ccccc1	none (no result: Vif imaging, SR-BI DiI inh, SR-BI DiI-HDL act)
Cc1noc(C)c1NC(=O)N[C@@H]1CC[C@H](CC(=O)NCc2ccc(Cl)c(Cl)c2)O[C@@H]1CO	none (no result: Vif imaging, SR-BI DiI inh, SR-BI DiI-HDL act)
C[C@@H]1CCCCO[C@H](CN(C)C(=O)Nc2cccc3ccccc23)[C@H](C)CN([C@@H](C)CO)C(=O)c2cc(NS(=O)(=O)c3ccc(Cl)cc3)ccc2O1	C2C12 statin 192 (no result: Vif imaging, SR-BI DiI inh, SR-BI DiI-HDL act)
COc1ccc(NC(=O)C2CCN(C(=O)C3CC(=O)N(c4ccc(C)cc4)C3)CC2)c(OC)c1 (configuration not stated)	SR-BI DiI inh 79
O=c1c2[nH]c3cccc(Cl)c3c2ncn1CCN1CCCCC1	C2C12 statin 103 (no result: SR-BI DiI inh, SR-BI DiI-HDL act)
CCOc1ccccc1/C=C/c1onc(C)c1S(=O)(=O)N1CCC(C(=O)NC)CC1	SR-BI DiI inh inconclusive
CN1CCN(C(=O)C[C@H]2CC[C@@H]3[C@H](COC[C@@H](O)CN3C(=O)C3CCOCC3)O2)CC1	none (no result: Vif imaging, SR-BI DiI inh, SR-BI DiI-HDL act)
CCOC(=O)CN1C(=O)S/C(=C/c2ccc(OC)c([N+](=O)[O-])c2)C1=O	C2C12 statin 113
Cc1ccc(S(=O)(=O)N(C)C[C@@H]2Oc3c(NC(=O)Nc4ccc5c(c4)OCO5)cccc3C(=O)N([C@H](C)CO)C[C@@H]2C)cc1	none (no result: Vif imaging, SR-BI DiI inh, SR-BI DiI-HDL act)
O=C(C1=C(O)C(=O)N(CCCN2CCOCC2)C1c1ccccn1)c1cc2ccccc2o1 (configuration not stated)	C2C12 statin 72.8
CCC(=O)c1ccc(OCC(=O)Nc2nn3cnnc3s2)cc1	Vif imaging 68 (no result: C2C12 statin)
CCN(CC)S(=O)(=O)c1ccc(Cl)c(NC(=S)NC(=O)C2CCCC2)c1	SR-BI DiI inh 71
COc1ccccc1C(=O)COC(=O)c1cccc(-n2cnnn2)c1	none
Cc1onc(-c2ccccc2Cl)c1C(=O)Nc1sc2c(c1C#N)CCC2	none
Clc1cccc(C2Nc3cccc4cccc(c34)N2)c1	none
COCc1[nH]nc2c1C(c1sccc1C)C(C#N)=C(N)O2 (configuration not stated)	C2C12 statin 93.8
CCCN1C2CCCC1CC(NC(=O)Nc1cccc(C(C)=O)c1)C2 (configuration not stated)	none
CC(SCc1cn2cc(Cl)ccc2n1)C(=O)O (configuration not stated)	C2C12 statin 108
C[C@H](CO)N1C[C@H](C)[C@@H](CN(C)Cc2cccc(F)c2)OCc2ccccc2-c2ccccc2C1=O	none (no result: Vif imaging, SR-BI DiI inh, SR-BI DiI-HDL act)
CCOC(=O)c1cc2cc(CC(=O)c3ccc(OCC)cc3O)ccc2o1	C2C12 statin 97
CCn1c(SCC(=O)c2ccc(O)c(O)c2)nnc1-c1ccccc1OC	none (no result: Vif imaging)
CCCN(C)C[C@H]1OCc2cn(nn2)CCCC(=O)N([C@H](C)CO)C[C@H]1C	none (no result: Vif imaging, SR-BI DiI inh, SR-BI DiI-HDL act)
C[C@@H]1CN([C@@H](C)CO)C(=O)c2c(c3ccccc3n2C)-c2ccccc2CO[C@@H]1CN(C)C(=O)Nc1cccc(F)c1	none (no result: Vif imaging, SR-BI DiI inh, SR-BI DiI-HDL act)
CO[C@@H]1CN(C)C(=O)c2cc(NC(=O)C3CC3)ccc2OC[C@@H](C)N(Cc2cccc(F)c2)C[C@H]1C	none (no result: Vif imaging, SR-BI DiI inh, SR-BI DiI-HDL act)
CC=Cc1ccc2n(c1=O)C[C@@H]1[C@@H](CO)[C@H](C(=O)N[C@@H](C)c3ccccc3)[C@H]2N1Cc1cncnc1 (mixture of isomers)	none (no result: Vif imaging, SR-BI DiI inh, SR-BI DiI-HDL act)
Oc1ccc2ccccc2c1N=Nc1ccccn1	none
CN1CCN(S(=O)(=O)NC[C@H]2O[C@@H](n3cnc4c(N)ncnc43)[C@H](O)[C@@H]2O)CC1	none (no result: Vif imaging)
Oc1[nH]c2ccccc2c1C=NCC1CCCO1 (configuration not stated)	C2C12 statin 121
CSc1ccc(CN(C)CC(=O)NCCc2ccccc2)cc1	Vif imaging 69
CC(C)NC(=O)Nc1cccc2c1O[C@@H](CN(C)Cc1ccc(Cl)c(Cl)c1)[C@@H](C)CN([C@@H](C)CO)C2=O	none (no result: Vif imaging, SR-BI DiI inh, SR-BI DiI-HDL act)
COc1ccc(NC(=O)CSc2nccc(C)n2)cc1	C2C12 statin 112.7
Cc1ccc(NC(=S)N(CCN(C)C)Cc2cc3cccc(C)c3[nH]c2=O)cc1	C2C12 statin 113.8
O=C(Cc1cccs1)N1CCN(S(=O)(=O)c2ccc(Br)cc2)CC1	SR-BI DiI-HDL act 195.0

Source: PubChem BioAssay
